What was measured:
[1] = target: Human immunodeficiency virus type 1 reverse transcriptase (Human immunodeficiency virus 1, UniProt Q72547); assay: Inhibitory activity against HIV-reverse transcriptase (HIV-RT)
Mus musculus = species: Mus musculus; assay: Cellular cytotoxicity in normal mouse spleen stimulated with concanavalin A; assay type: functional
Procedure, shortened: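 Normal murine spleen cells at 2.5 × 10^6 or 5 × 10^6 cells/mL in complete RPMI 1640 with 10% FCS, stimulated with ConA 2.5 µg/mL. Analogue range added in triplicate, incubated 48 h at 37 °C, 5% CO2. MTT then added for 4-6 h, formazan dissolved in acidified 2-propanol, OD at 600 nm. CC50 by linear interpolation against untreated controls.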

H9 = assay: Cellular cytotoxicity against human lymphocytic cell lines H-9.; assay type: functional
Procedure, shortened: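 H-9 and CCRF-CEM human lymphocytic lines subcultured in complete RPMI 1640 with 10% FCS, without ConA or β-mercaptoethanol, at 6.25 × 10^5 and 2 × 10^6 cells/mL. Triplicate wells given a range of analogue concentrations at 37 °C, 5% CO2 for 48 h, then MTT 4-6 h, read at 600 nm. CC50 by linear interpolation versus untreated cells; data from both lines pooled.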

Row | SMILES | IC50 [1] [µM] | CC50 (Mus musculus) [µM] | CC50 (H9) [µM]
1 | CC(=O)NC1=CC(=O)c2ccc(-c3[nH]c(C(N)=O)cc4c5ccccc5nc3-4)nc2C1=O | 12.7 | 50 | 95
2 | CC(=O)NC1=CC(=O)c2ccc(-c3[nH]c(C(=O)OCCOP(=O)(O)O)cc4c5ccccc5nc3-4)nc2C1=O | 3 | 29 | 27
3 | CC(=O)NC1=CC(=O)c2ccc(-c3[nH]c(C(=O)O)cc4c5ccccc5nc3-4)nc2C1=O | 13.3 | 47 | 81
4 | COC(=O)c1[nH]c(-c2ccc3c(n2)C(=O)C(NC(C)=O)=CC3=O)c2nc3ccccc3c-2c1C | 15.1 | 62 | 31
5 | CCCCOC(=O)c1cc2c([nH]c3ccccc32)c(-c2ccc3c(n2)C(=O)C(NC(=O)CCC)=CC3=O)n1 [LAV12] | 5.8 | 81 | 50

From ChEMBL document CHEMBL1145946, “Novel lavendamycin analogues as potent HIV-reverse transcriptase inhibitors: synthesis and evaluation of anti-reverse transcriptase activity of amide and ester analogues of lavendamycin” (J Med Chem, 2003)
